This note sets out measurements from ChEMBL document CHEMBL1132098, “2,7-diazabicyclo[3.3.0]octanes as novel h5-HT receptor agonists” (Bioorg Med Chem Lett, 1999).

In general, IC50 refers to the concentration needed to halve the response being measured. Low values mean greater potency, high ones weaker potency. As a reminder, the pKa is the pH at which an ionisable group is half protonated. High values mean a weaker acid or stronger base, low ones a stronger acid or weaker base. Broadly, the EC50 is the concentration giving half of the maximal effect.

The target in data set [1] is Serotonin 1 receptors; 5-HT1B & 5-HT1D (Homo sapiens) (UniProt P28222+P28221). As to the kind of experiment: Selectivity ratio for h-5-HT 1B receptor to that of h5-HT 1D receptors. The data set is classed as protein assay. In outline: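 Displacement of [3H]-5-HT binding at cloned human 5-HT1B and 5-HT1D receptors, with radioligand at roughly its KD for each receptor. Ratio obtained by dividing the mean IC50 values for the two receptors.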

The target in data set [2] is T1, 5-hydroxytryptamine receptor 1D (Homo sapiens, UniProt P28221). Description: Ability to displace [3H]- -5-HT binding to cloned 5-hydroxytryptamine 1D receptor stably expressed in chinese hamster cells (CHO cells). The data set is classed as cell-based. In outline: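 Human 5-HT1D receptor cloned and stably expressed in CHO cells. Displacement of [3H]-5-HT binding, with radioligand at roughly its KD for the receptor. At least three independent experiments, each run in duplicate. IC50 reported as geometric mean with limits derived from the SEM.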

In data set [3] the target is T1, 5-hydroxytryptamine receptor 1D. Description: Maximum stimulation of [35S]GTP-gamma-S, binding expressed relative to the maximal effect produced by the 5-HT. The data set is classed as functional. In outline: (§1)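 Agonist-induced [35S]GTPγS binding measured in CHO cells stably transfected with the human 5-HT1D receptor. Maximal effect expressed as % of the 5-HT maximum.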

Data set [4] can be described thus: Acid dissociation constant was determined. In kind it is ADME.
For data set [5], the target named is T1, 5-hydroxytryptamine receptor 1D. As to the kind of experiment: Measurement of agonist induced [35S]GTP-gamma-S, binding in CHO cells stably transfected with 5-hydroxytryptamine 1D receptor. In kind it is functional, cell-based. In outline:
as §1

Data set [6] concerns Rattus norvegicus. Description: Drug concentration was measured in plasma samples originating from the cardiac puncture (systemic) at 2 h post administration. In kind it is functional, organism-based. In short, it runs like this: (§2)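 Rats dosed orally at 3 mg/kg (5 mL/kg, aqueous formulation). Plasma taken from the hepatic portal vein and by cardiac puncture (systemic) at 0.5 and 2 h after dosing. Drug concentration reported in ng/mL.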

Data set [7] has as its system Rattus norvegicus. Description: Drug concentration was measured in plasma samples originating from the hepatic portal vein (hpv) at 2 hr post administration. The data set is classed as functional, organism-based. In outline: as §2
Data set [8] deals with Rattus norvegicus. As to the kind of experiment: Drug concentration was measured in plasma samples originating from the hepatic portal vein (hpv) at 0.5 hr post administration. The data set is classed as functional, organism-based. In short, it runs like this:
as §2

Data set [9] deals with Rattus norvegicus. As to the kind of experiment: Drug concentration was measured in plasma samples originating from the cardiac puncture (systemic) at 0.5 hr post administration. The data set is classed as functional, organism-based. In outline: as §2

T1 sequence (P28221 whole entry): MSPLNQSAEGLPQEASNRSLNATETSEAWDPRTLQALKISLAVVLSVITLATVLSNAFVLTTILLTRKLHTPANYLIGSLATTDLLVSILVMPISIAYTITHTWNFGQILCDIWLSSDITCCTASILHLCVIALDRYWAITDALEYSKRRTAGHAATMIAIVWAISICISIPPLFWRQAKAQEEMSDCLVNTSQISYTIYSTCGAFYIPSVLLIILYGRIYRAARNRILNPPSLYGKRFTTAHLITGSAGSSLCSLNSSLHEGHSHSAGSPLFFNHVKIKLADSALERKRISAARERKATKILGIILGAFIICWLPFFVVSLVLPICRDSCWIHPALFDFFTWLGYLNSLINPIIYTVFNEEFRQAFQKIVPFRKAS

Consider `CN1C[C@@H](CN(C#N)Cc2ccccc2)C[C@@H]1Cc1c[nH]c2ccc(-n3ccnc3)cc12`, for which, in data set [1], the Selectivity was found to be 6.7. In data set [2], this compound showed a half-inhibitory concentration (IC50) of 3.3 nM.
Turning to `CN1[C@@H](Cc2c[nH]c3ccc(-n4cnnc4)cc23)C[C@@H]2CN(Cc3ccccc3)C[C@@H]21` (racemic), in [3], the Efficacy is 96. The compound further came in with a pKa in [4] of 8.5. In [5], this compound returned an EC50 of 0.5 nM. Besides, the Selectivity in [1] came to 6.7. In addition, the IC50 in data set [2] worked out at 0.9 nM.
The compound `CN1[C@@H](Cc2c[nH]c3ccc(-n4cnnc4)cc23)C[C@@H]2CN(Cc3ccc(F)cc3)C[C@@H]21` (racemic) came in with an Efficacy in data set [3] of 88. In data set [5], this compound returned an EC50 of 2.9 nM. Besides, the Selectivity in data set [1] is 13. Besides, in data set [2], the IC50 is 0.8 nM.
The compound `CN1[C@@H](Cc2c[nH]c3ccc(-n4ccnc4)cc23)C[C@@H]2CN(Cc3ccccc3)C[C@@H]21` (racemic) showed an Efficacy in data set [3] of 69. In addition, the Absorption in data set [6] was 10 ng/mL; in [7], 105 ng/mL; in data set [8] it was 558 ng/mL; in data set [9], 47 ng/mL. This compound also returned an EC50 in [5] of 1.2 nM. For the same compound, the Selectivity in [1] was 8.4. For the same compound, the IC50 in [2] was 0.7 nM.
Turning to `CN(Cc1ccccc1)C[C@H]1C[C@H](Cc2c[nH]c3ccc(-n4ccnc4)cc23)N(C)C1`, the Absorption in [6] was < 4 ng/mL; in data set [7], 30 ng/mL; in data set [8], 21 ng/mL; in data set [9], < 4 ng/mL. In data set [4], this compound had a pKa of 8.7. The Selectivity in [1] came out at 6.9. Also, the IC50 in data set [2] came out at 0.9 nM.
In [3], `c1ccc(CNC[C@@H]2CCN(CCc3c[nH]c4ccc(-n5cnnc5)cc34)C2)cc1` registered an Efficacy of 102. In addition, the Absorption in data set [6], in data set [7], in [8] and in data set [9] was < 5 ng/mL each time. Moreover, in [1], the Selectivity is 62.
On to `CN1[C@@H](Cc2c[nH]c3ccc(-n4cnnc4)cc23)C[C@@H]2CN(CCc3cccc(F)c3)C[C@@H]21` (racemic), for which the Efficacy in data set [3] is 63. For the same compound, the 50% effective concentration (EC50) in data set [5] was 1.9 nM. In addition, the Selectivity in data set [1] worked out at 15. The same compound displayed an IC50 in data set [2] of 1.2 nM.
